The record followed here is ChEMBL document CHEMBL5136969, “A niclosamide-tobramycin hybrid adjuvant potentiates cefiderocol against P. aeruginosa” (2021).

The test system of test [1] is Acinetobacter baumannii. The test is described as follows: Potentiation of ciprofloxacin-induced antibiotic activity against Acinetobacter baumannii ATCC 17978 assessed as MIC fold reduction at 8 ug/ml after 18 hrs by microbroth dilution method. The following applies: dose 8 µg/ml. Format: functional. A digest of the protocol:
(§1)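 Adjuvant held at a fixed 8 μg/mL while the antibiotic was 2-fold serially diluted in Mueller-Hinton broth (MHB), per CLSI microbroth dilution. Overnight cultures were adjusted in saline to 0.5 McFarland, then diluted 1:50 in MHB to about 5 × 10^5 CFU/mL final, and incubated 18 h at 37 °C. MIC was the lowest concentration with no visible turbidity, confirmed at 590 nm. Fold potentiation = MIC alone / MIC with adjuvant.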
In general terms: Broth dilution looks for growth in wells or tubes with falling amounts of substance.

Test [2] deals with Acinetobacter baumannii. The test is described as follows: Potentiation of tobramycin-induced antibiotic activity against Acinetobacter baumannii ATCC 17978 assessed as MIC fold reduction at 8 ug/ml after 18 hrs by microbroth dilution method. Format: functional. The note with it: dose 8 µg/ml.
Test [3] has as its system Pseudomonas aeruginosa. Kind of test: Potentiation of cefotaxime-induced antibiotic activity against Pseudomonas aeruginosa PAO1 assessed as MIC fold reduction at 8 ug/ml after 18 hrs by microbroth dilution method. Type of test: functional. The note with it: dose 8 µg/ml. A digest of the protocol:
as §1

The test system of test [4] is Acinetobacter baumannii. Kind of test: Potentiation of ceftazidime-induced antibiotic activity against Acinetobacter baumannii ATCC 17978 assessed as MIC fold reduction at 8 ug/ml after 18 hrs by microbroth dilution method. Format: functional. The following applies: dose 8 µg/ml. In a few lines:
as §1

Test [5] concerns Escherichia coli. The test is described as follows: Potentiation of rifampicin-induced antibiotic activity against Escherichia coli ATCC 25922 assessed as MIC fold reduction at 8 ug/ml after 18 hrs by microbroth dilution method. The following applies: dose 8 µg/ml. Format: functional.
Test [6] relates to Acinetobacter baumannii. The test is described as follows: Potentiation of erythromycin-induced antibiotic activity against Acinetobacter baumannii ATCC 17978 assessed as MIC fold reduction at 8 ug/ml after 18 hrs by microbroth dilution method. The note with it: dose 8 µg/ml. Type of test: functional. A digest of the protocol: as §1
Test [7] has as its system Pseudomonas aeruginosa. Kind of test: Potentiation of fosfomycin-induced antibiotic activity against Pseudomonas aeruginosa PAO1 assessed as MIC fold reduction at 8 ug/ml after 18 hrs by microbroth dilution method. Type of test: functional. The following applies: dose 8 µg/ml. A digest of the protocol:
as §1

Test [8] has as its system Acinetobacter baumannii. Kind of test: Potentiation of fosfomycin-induced antibiotic activity against Acinetobacter baumannii ATCC 17978 assessed as MIC fold reduction at 8 ug/ml after 18 hrs by microbroth dilution method. Type of test: functional. The following applies: dose 8 µg/ml. In a few lines: as §1
In test [9] the test system is Acinetobacter baumannii. The test is described as follows: Potentiation of sulfamethoxazole-induced antibiotic activity against Acinetobacter baumannii ATCC 17978 assessed as MIC fold reduction at 8 ug/ml after 18 hrs by microbroth dilution method. The note with it: dose 8 µg/ml. Type of test: functional.
The subject of test [10] is Pseudomonas aeruginosa. The test is described as follows: Potentiation of ceftazidime-induced antibiotic activity against […] Pseudomonas aeruginosa PAO1 assessed as MIC fold reduction at 8 ug/ml after 18 hrs by microbroth dilution method. The note with it: dose 8.0 µg/ml. Format: functional, organism-based. In a few lines:
as §1

The subject of test [11] is Pseudomonas aeruginosa. The test is described as follows: Antibacterial activity against […] Pseudomonas aeruginosa PAO1 assessed as reduction in bacterial growth after 18 hrs by microbroth dilution method. Type of test: functional. In a few lines: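 Broth microdilution per CLSI in Mueller-Hinton broth (MHB). Overnight cultures were adjusted to 0.5 McFarland in saline, diluted 1:50 in MHB, and added at about 5 × 10^5 CFU/mL final to equal volumes of 2-fold serial dilutions of agent. Incubation was 18 h at 37 °C. MIC was the lowest concentration with no visible turbidity, confirmed by absorbance at 590 nm.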

The test system of test [12] is Pseudomonas aeruginosa. Kind of test: Antibacterial activity against MDR clinical isolate Pseudomonas aeruginosa PA262 assessed as potentiation of cefiderocol antibacterial activity by measuring FIC index after 18 hrs by microbroth dilution method. Type of test: functional. A digest of the protocol: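 Checkerboard in MHB. Cefiderocol was 2-fold serially diluted along one axis and the adjuvant along the other. Inoculum was prepared from 0.5 McFarland saline suspensions diluted 1:50 in MHB, giving about 5 × 10^5 CFU/mL final. Plates ran 18 h at 37 °C, with turbidity confirmed at 590 nm. FIC = combination MIC ÷ MIC alone for each agent, and FIC index = sum of both. Interpretation: ≤0.5 synergy, >0.5–4 additive, >4 antagonism.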

In test [13] the test system is Pseudomonas aeruginosa. The test is described as follows: Antibacterial activity against MDR clinical isolate Pseudomonas aeruginosa PA86052 assessed as potentiation of cefiderocol antibacterial activity by measuring FIC index after 18 hrs by microbroth dilution method. Format: functional. In a few lines: (§2)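 Checkerboard in MHB (iron-replete, not iron-depleted CAMHB). Cefiderocol was 2-fold serially diluted along one axis and the adjuvant along the other. Inoculum was 0.5 McFarland diluted 1:50, about 5 × 10^5 CFU/mL final. Incubation was 18 h at 37 °C, with turbidity read visually and confirmed at 590 nm. FIC was the MIC in combination over the MIC alone for each agent, and the FIC index was their sum. Cut-offs were ≤0.5 synergy, >0.5–4 additive, >4 antagonism.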

Test [14] has as its system Pseudomonas aeruginosa. The test is described as follows: Antibacterial activity against MDR clinical isolate Pseudomonas aeruginosa PA88949 assessed as potentiation of cefiderocol antibacterial activity by measuring FIC index after 18 hrs by microbroth dilution method. Format: functional. A digest of the protocol:
as §2

Test [15] relates to Pseudomonas aeruginosa. The test is described as follows: Antibacterial activity against MDR clinical isolate Pseudomonas aeruginosa PA108590 assessed as potentiation of cefiderocol antibacterial activity by measuring FIC index after 18 hrs by microbroth dilution method. Format: functional. A digest of the protocol: as §2
In test [16] the test system is Acinetobacter baumannii. The test is described as follows: Antibacterial activity against Acinetobacter baumannii LAC-4 assessed as potentiation of cefiderocol antibacterial activity by measuring FIC after 18 hrs by microbroth dilution method. Format: functional. A digest of the protocol: (§3)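 Checkerboard in Mueller-Hinton broth: cefiderocol 2-fold diluted on one axis, adjuvant 2-fold on the other. Overnight cultures were adjusted to 0.5 McFarland in saline, diluted 1:50 in MHB, and inoculated at about 5 × 10^5 CFU/mL. Incubation was 18 h at 37 °C. Turbidity was read visually and confirmed at 590 nm. FIC index = FIC of antibiotic + FIC of adjuvant; ≤0.5 synergy, >4 antagonism.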

The subject of test [17] is Escherichia coli. Kind of test: Antibacterial activity against Escherichia coli 94393 assessed as reduction in bacterial growth after 18 hrs by microbroth dilution method. Type of test: functional. A digest of the protocol: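 CLSI microbroth dilution in MHB. Overnight cultures were adjusted to 0.5 McFarland in saline, diluted 1:50, and inoculated at about 5 × 10^5 CFU/mL. Agents were 2-fold serially diluted and incubated 18 h at 37 °C. MIC is the lowest concentration without visible turbidity, confirmed by absorbance at 590 nm. Medium with and without cells served as controls.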

In the next test the test system is Klebsiella pneumoniae. The test is described as follows: Antibacterial activity against Klebsiella pneumoniae KP116381 assessed as reduction in bacterial growth after 18 hrs by microbroth dilution method. Type of test: functional. A digest of the protocol: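 CLSI broth microdilution. Overnight cultures were adjusted in saline to 0.5 McFarland, diluted 1:50 in Mueller-Hinton broth (MHB), and inoculated at about 5 × 10^5 CFU/mL. Agents were 2-fold serially diluted in MHB, mixed 1:1 with inoculum, and held at 37 °C for 18 h. MIC was the lowest concentration with no visible turbidity, confirmed at 590 nm.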

For test [18], the system named is Escherichia coli. The test is described as follows: Antibacterial activity against Escherichia coli 94393 assessed as reduction in bacterial growth after 18 hrs in presence of cefiderocol by microbroth dilution method. Type of test: functional. In a few lines: as §3
For test [19], the system named is Escherichia coli. The test is described as follows: Antibacterial activity against Escherichia coli ATCC 25922 assessed as potentiation of cefiderocol antibacterial activity by measuring FIC after 18 hrs by microbroth dilution method. Format: functional. A digest of the protocol:
as §3

In test [20] the test system is Escherichia coli. The test is described as follows: Antibacterial activity against Escherichia coli 107115 assessed as potentiation of cefiderocol antibacterial activity by measuring FIC after 18 hrs by microbroth dilution method. Format: functional. A digest of the protocol: as §3
For test [21], the system named is Escherichia coli. The test is described as follows: Antibacterial activity against Escherichia coli 94393 assessed as potentiation of cefiderocol antibacterial activity by measuring FIC after 18 hrs by microbroth dilution method. Format: functional. In a few lines:
as §3

Test [22] relates to Pseudomonas aeruginosa. The test is described as follows: Potentiation of antibiotic activity against Pseudomonas aeruginosa PA259 assessed as MIC fold reduction in ID-CAMHB condition at 8 ug/ml after 18 hrs by microbroth dilution method. The following applies: dose 8.0 µg/ml.

Values after ≈ are worked out from the molar mass of the structure shown. Active and inactive are the calls of the source. A value given as a limit tells only on which side of the number the result lay.

In the case of `NC[C@H]1O[C@H](O[C@H]2[C@H](OCCCCc3cn(-c4ccc(NC(=O)c5cc(Cl)ccc5O)cc4)nn3)[C@@H](O[C@H]3O[C@H](CO)[C@@H](O)[C@H](N)[C@H]3O)[C@H](N)C[C@@H]2N)[C@H](N)C[C@@H]1O`, the “fold change (FC)” value with Acinetobacter baumannii [1], with Acinetobacter baumannii [2], in the test with Pseudomonas aeruginosa [3], with Acinetobacter baumannii [4], with Escherichia coli [5] and in the test on Acinetobacter baumannii [6] was 4 in each case. Moreover, the “fold change (FC)” value with Pseudomonas aeruginosa [7], with Acinetobacter baumannii [8] and in the test with Acinetobacter baumannii [9] was 4 in each case. Besides, the outcome in the test on Pseudomonas aeruginosa [10] and in the test with Pseudomonas aeruginosa [22] was Active. Also, the MIC (commonly the least concentration at which growth counts as inhibited) was 64 µg/mL (≈ 76.5 µM) in the test with Pseudomonas aeruginosa [11], above 128 µg/mL with Escherichia coli [17], above 128 µg/mL in the test on Klebsiella pneumoniae and 1 µg/mL with Escherichia coli [18]. The FIC stood at 0.25 in the test with Pseudomonas aeruginosa [12]; 1 in the test on Pseudomonas aeruginosa [13]; 1 in the test on Pseudomonas aeruginosa [14]; 0.016 in the test on Pseudomonas aeruginosa [15]; 1 in the test on Acinetobacter baumannii [16]; 0.5 in the test with Escherichia coli [19]. Also, the FIC came out at 0.5 with Escherichia coli [20] and 0.25 with Escherichia coli [21].
